Laboratory results reported in ChEMBL document CHEMBL3734675, “Synthesis, antimycobacterial and antibacterial activity of fluoroquinolone derivatives containing an 3-alkoxyimino-4-(cyclopropylanimo)methylpyrrolidine moiety” (2015).
In brackets after ≈: the same amount, converted by molar mass.

Tests used:
Format in all cases: functional
Escherichia coli [1] = assay: Antibacterial activity against extended-spectrum beta-lactamase producing Escherichia coli 14-1 after 18 to 24 hrs by two-fold serial dilution method
Procedure, shortened: (§1)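 Twofold serial dilution in agar media against Gram-positive and Gram-negative strains. Plates incubated at 35 °C for 18–24 h. MIC read as the lowest compound concentration giving complete inhibition of bacterial growth.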

Klebsiella pneumoniae [2] = assay: Antibacterial activity against extended-spectrum beta-lactamase producing Klebsiella pneumoniae 14-17 after 18 to 24 hrs by two-fold serial dilution method; procedure, shortened: as §1
Enterococcus faecium [3] = assay: Antibacterial activity against Enterococcus faecium 14-2 after 18 to 24 hrs by two-fold serial dilution method; procedure, shortened: as §1
Enterococcus faecalis [4] = assay: Antibacterial activity against Enterococcus faecalis 14-1 after 18 to 24 hrs by two-fold serial dilution method; procedure, shortened: as §1
[5] = system: Staphylococcus epidermidis; assay: Antibacterial activity against methicillin-resistant Staphylococcus epidermidis 14-37 after 18 to 24 hrs by two-fold serial dilution method
Procedure, shortened: (§2)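 Agar media, standard twofold serial dilution. MIC is the lowest concentration giving complete inhibition of bacterial growth after incubation at 35 °C for 18–24 h. Ciprofloxacin and levofloxacin were run as comparators.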

Staphylococcus aureus [6] = assay: Antibacterial activity against methicillin-resistant Staphylococcus aureus 14-4 after 18 to 24 hrs by two-fold serial dilution method; procedure, shortened: as §2
Pseudomonas aeruginosa [7] = assay: Antibacterial activity against Pseudomonas aeruginosa ATCC 27853 after 18 to 24 hrs by two-fold serial dilution method; procedure, shortened: as §1
Escherichia coli [8] = assay: Antibacterial activity against Escherichia coli ATCC 25922 after 18 to 24 hrs by two-fold serial dilution method; procedure, shortened: as §1
Escherichia coli [9] = assay: Antibacterial activity against extended-spectrum beta-lactamase producing Escherichia coli 14-2 after 18 to 24 hrs by two-fold serial dilution method; procedure, shortened: as §1
Klebsiella pneumoniae [10] = assay: Antibacterial activity against extended-spectrum beta-lactamase producing Klebsiella pneumoniae 14-19 after 18 to 24 hrs by two-fold serial dilution method; procedure, shortened: as §1
Staphylococcus aureus [11] = assay: Antibacterial activity against methicillin-sensitive Staphylococcus aureus 14-4 after 18 to 24 hrs by two-fold serial dilution method; procedure, shortened: as §1
Streptococcus pneumoniae = assay: Antibacterial activity against methicillin-resistant Streptococcus pneumoniae ATCC 19615 after 18 to 24 hrs by two-fold serial dilution method; procedure, shortened: as §2
Klebsiella pneumoniae [12] = assay: Antibacterial activity against extended-spectrum beta-lactamase producing Klebsiella pneumoniae 14-18 after 18 to 24 hrs by two-fold serial dilution method; procedure, shortened: as §1
Staphylococcus aureus [13] = assay: Antibacterial activity against methicillin-sensitive Staphylococcus aureus 14-1 after 18 to 24 hrs by two-fold serial dilution method; procedure, shortened: as §1
Pseudomonas aeruginosa [14] = assay: Antibacterial activity against Pseudomonas aeruginosa 14-15 after 18 to 24 hrs by two-fold serial dilution method; procedure, shortened: as §1
Escherichia coli [15] = assay: Antibacterial activity against Escherichia coli 14-2 after 18 to 24 hrs by two-fold serial dilution method; procedure, shortened: as §1
[16] = system: Staphylococcus epidermidis; assay: Antibacterial activity against methicillin-resistant Staphylococcus epidermidis 14-21 after 18 to 24 hrs by two-fold serial dilution method; procedure, shortened: as §2
Escherichia coli [17] = assay: Antibacterial activity against Escherichia coli 14-1 after 18 to 24 hrs by two-fold serial dilution method; procedure, shortened: as §1
Pseudomonas aeruginosa [18] = assay: Antibacterial activity against Pseudomonas aeruginosa 14-16 after 18 to 24 hrs by two-fold serial dilution method; procedure, shortened: as §1
[19] = system: Staphylococcus epidermidis; assay: Antibacterial activity against methicillin-sensitive Staphylococcus epidermidis 14-2 after 18 to 24 hrs by two-fold serial dilution method; procedure, shortened: as §1
Enterococcus faecium [20] = assay: Antibacterial activity against Enterococcus faecium 14-5 after 18 to 24 hrs by two-fold serial dilution method; procedure, shortened: as §1
Klebsiella pneumoniae [21] = assay: Antibacterial activity against Klebsiella pneumoniae 14-2 after 18 to 24 hrs by two-fold serial dilution method; procedure, shortened: as §1
Staphylococcus aureus [22] = assay: Antibacterial activity against Staphylococcus aureus CMCC 26003 after 18 to 24 hrs by two-fold serial dilution method; procedure, shortened: as §1
[23] = system: Staphylococcus epidermidis; assay: Antibacterial activity against methicillin-resistant Staphylococcus epidermidis 14-39 after 18 to 24 hrs by two-fold serial dilution method; procedure, shortened: as §2
Pseudomonas aeruginosa [24] = assay: Antibacterial activity against Pseudomonas aeruginosa 14-9 after 18 to 24 hrs by two-fold serial dilution method; procedure, shortened: as §1
Staphylococcus aureus [25] = assay: Antibacterial activity against methicillin-resistant Staphylococcus aureus 14-5 after 18 to 24 hrs by two-fold serial dilution method; procedure, shortened: as §2
Klebsiella pneumoniae [26] = assay: Antibacterial activity against Klebsiella pneumoniae 14-4 after 18 to 24 hrs by two-fold serial dilution method; procedure, shortened: as §1
Enterococcus faecium [27] = assay: Antibacterial activity against Enterococcus faecium 14-6 after 18 to 24 hrs by two-fold serial dilution method; procedure, shortened: as §1
Staphylococcus aureus [28] = assay: Antibacterial activity against methicillin-sensitive Staphylococcus aureus 14-3 after 18 to 24 hrs by two-fold serial dilution method; procedure, shortened: as §1
Klebsiella pneumoniae [29] = assay: Antibacterial activity against Klebsiella pneumoniae 14-3 after 18 to 24 hrs by two-fold serial dilution method; procedure, shortened: as §1
[30] = system: Staphylococcus epidermidis; assay: Antibacterial activity against methicillin-resistant Staphylococcus epidermidis 14-22 after 18 to 24 hrs by two-fold serial dilution method; procedure, shortened: as §2
Klebsiella pneumoniae [31] = assay: Antibacterial activity against Klebsiella pneumoniae 14-1 after 18 to 24 hrs by two-fold serial dilution method; procedure, shortened: as §1
Enterococcus faecalis [32] = assay: Antibacterial activity against Enterococcus faecalis 14-2 after 18 to 24 hrs by two-fold serial dilution method; procedure, shortened: as §1
Pseudomonas aeruginosa [33] = assay: Antibacterial activity against Pseudomonas aeruginosa 14-14 after 18 to 24 hrs by two-fold serial dilution method; procedure, shortened: as §1

CC1(CNC2CC2)CN(c2nc3c(cc2F)c(=O)c(C(=O)O)cn3[C@@H]2C[C@@H]2F)C/C1=N/OCc1ccccc1 (stereo partly drawn)
MIC (Escherichia coli [1]): 32 µg/mL (≈ 59.5 µM) | MIC (Klebsiella pneumoniae [2]): 64 µg/mL (≈ 119 µM) | MIC (Enterococcus faecium [3]): 16 µg/mL (≈ 29.8 µM) | MIC (Enterococcus faecalis [4]): 64 µg/mL (≈ 119 µM) | MIC [5]: 16 µg/mL (≈ 29.8 µM) | MIC (Staphylococcus aureus [6]): 16 µg/mL (≈ 29.8 µM) | MIC (Pseudomonas aeruginosa [7]): 64 µg/mL (≈ 119 µM) | MIC (Escherichia coli [8]): 4 µg/mL (≈ 7.44 µM) | MIC (Escherichia coli [9]): > 64 µg/mL | MIC (Klebsiella pneumoniae [10]): > 64 µg/mL | MIC (Staphylococcus aureus [11]): 8 µg/mL (≈ 14.9 µM) | MIC (Streptococcus pneumoniae): 1 µg/mL (≈ 1.86 µM) | MIC (Klebsiella pneumoniae [12]): 64 µg/mL (≈ 119 µM) | MIC (Staphylococcus aureus [13]): 8 µg/mL (≈ 14.9 µM) | MIC (Pseudomonas aeruginosa [14]): 64 µg/mL (≈ 119 µM) | MIC (Escherichia coli [15]): > 64 µg/mL | MIC [16]: 16 µg/mL (≈ 29.8 µM) | MIC (Escherichia coli [17]): > 64 µg/mL | MIC (Pseudomonas aeruginosa [18]): 64 µg/mL (≈ 119 µM) | MIC [19]: 64 µg/mL (≈ 119 µM) | MIC (Enterococcus faecium [20]): 32 µg/mL (≈ 59.5 µM) | MIC (Klebsiella pneumoniae [21]): 64 µg/mL (≈ 119 µM) | MIC (Staphylococcus aureus [22]): 0.125 µg/mL (≈ 0.233 µM) | MIC [23]: 32 µg/mL (≈ 59.5 µM) | MIC (Pseudomonas aeruginosa [24]): 32 µg/mL (≈ 59.5 µM) | MIC (Staphylococcus aureus [25]): 16 µg/mL (≈ 29.8 µM) | MIC (Klebsiella pneumoniae [26]): > 64 µg/mL | MIC (Enterococcus faecium [27]): 32 µg/mL (≈ 59.5 µM) | MIC (Staphylococcus aureus [28]): 2 µg/mL (≈ 3.72 µM) | MIC (Klebsiella pneumoniae [29]): 64 µg/mL (≈ 119 µM) | MIC [30]: 16 µg/mL (≈ 29.8 µM) | MIC (Klebsiella pneumoniae [31]): 64 µg/mL (≈ 119 µM) | MIC (Enterococcus faecalis [32]): 2 µg/mL (≈ 3.72 µM) | MIC (Pseudomonas aeruginosa [33]): 64 µg/mL (≈ 119 µM)

CO/N=C1/CN(c2c(F)cc3c(=O)c(C(=O)O)cn4c3c2OC[C@@H]4CF)CC1(C)CNC1CC1 (stereo partly drawn)
MIC (Escherichia coli [1]): 8 µg/mL (≈ 16.8 µM) | MIC (Klebsiella pneumoniae [2]): 32 µg/mL (≈ 67.2 µM) | MIC (Enterococcus faecium [3]): 8 µg/mL (≈ 16.8 µM) | MIC (Enterococcus faecalis [4]): 16 µg/mL (≈ 33.6 µM) | MIC [5]: 16 µg/mL (≈ 33.6 µM) | MIC (Staphylococcus aureus [6]): 8 µg/mL (≈ 16.8 µM) | MIC (Pseudomonas aeruginosa [7]): 32 µg/mL (≈ 67.2 µM) | MIC (Escherichia coli [8]): 2 µg/mL (≈ 4.2 µM) | MIC (Escherichia coli [9]): > 128 µg/mL | MIC (Klebsiella pneumoniae [10]): > 128 µg/mL | MIC (Staphylococcus aureus [11]): 0.03 µg/mL (≈ 0.063 µM) | MIC (Streptococcus pneumoniae): 0.25 µg/mL (≈ 0.525 µM) | MIC (Klebsiella pneumoniae [12]): 32 µg/mL (≈ 67.2 µM) | MIC (Staphylococcus aureus [13]): 4 µg/mL (≈ 8.39 µM) | MIC (Pseudomonas aeruginosa [14]): 128 µg/mL (≈ 269 µM) | MIC (Escherichia coli [15]): > 128 µg/mL | MIC [16]: 16 µg/mL (≈ 33.6 µM) | MIC (Escherichia coli [17]): > 128 µg/mL | MIC (Pseudomonas aeruginosa [18]): 64 µg/mL (≈ 134 µM) | MIC [19]: 16 µg/mL (≈ 33.6 µM) | MIC (Enterococcus faecium [20]): 4 µg/mL (≈ 8.39 µM) | MIC (Klebsiella pneumoniae [21]): > 128 µg/mL | MIC (Staphylococcus aureus [22]): < 0.008 µg/mL | MIC [23]: 2 µg/mL (≈ 4.2 µM) | MIC (Pseudomonas aeruginosa [24]): 32 µg/mL (≈ 67.2 µM) | MIC (Staphylococcus aureus [25]): 4 µg/mL (≈ 8.39 µM) | MIC (Klebsiella pneumoniae [26]): 128 µg/mL (≈ 269 µM) | MIC (Enterococcus faecium [27]): 16 µg/mL (≈ 33.6 µM) | MIC (Staphylococcus aureus [28]): 0.03 µg/mL (≈ 0.063 µM) | MIC (Klebsiella pneumoniae [29]): 128 µg/mL (≈ 269 µM) | MIC [30]: 4 µg/mL (≈ 8.39 µM) | MIC (Klebsiella pneumoniae [31]): > 128 µg/mL | MIC (Enterococcus faecalis [32]): 0.5 µg/mL (≈ 1.05 µM) | MIC (Pseudomonas aeruginosa [33]): 128 µg/mL (≈ 269 µM)
